Assays:
[1] = molecular target: Xanthine dehydrogenase/oxidase (Bos taurus, UniProt P80457); test: Inhibition of bovine milk xanthine oxidoreductase
In short: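 Bovine milk XO (2 mU/mL) with 15 µM xanthine in 50 mM phosphate buffer, pH 7.4, at 25 °C, with or without compound. Uric acid formation read as absorbance rise at 292 nm. Initial rate taken from 0 to 2.5 min and used for IC50.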

[2] = Cmax in rat at 3 mg/kg, po; format: ADME, organism-based; parameters: dose 3 mg/kg, route oral; conditions: in vivo
In short: (§1)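 Compounds given orally to rats; blood taken from the jugular vein at set times and centrifuged to plasma. Plasma aliquots were mixed with acetonitrile containing an internal standard, then centrifuged.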

CYP3A4 = CYP3A4 (Homo sapiens, UniProt P08684); test: Inhibition of human CYP3A4 at 10 uM; format: ADME
CYP3A4, sequence (P08684 whole entry): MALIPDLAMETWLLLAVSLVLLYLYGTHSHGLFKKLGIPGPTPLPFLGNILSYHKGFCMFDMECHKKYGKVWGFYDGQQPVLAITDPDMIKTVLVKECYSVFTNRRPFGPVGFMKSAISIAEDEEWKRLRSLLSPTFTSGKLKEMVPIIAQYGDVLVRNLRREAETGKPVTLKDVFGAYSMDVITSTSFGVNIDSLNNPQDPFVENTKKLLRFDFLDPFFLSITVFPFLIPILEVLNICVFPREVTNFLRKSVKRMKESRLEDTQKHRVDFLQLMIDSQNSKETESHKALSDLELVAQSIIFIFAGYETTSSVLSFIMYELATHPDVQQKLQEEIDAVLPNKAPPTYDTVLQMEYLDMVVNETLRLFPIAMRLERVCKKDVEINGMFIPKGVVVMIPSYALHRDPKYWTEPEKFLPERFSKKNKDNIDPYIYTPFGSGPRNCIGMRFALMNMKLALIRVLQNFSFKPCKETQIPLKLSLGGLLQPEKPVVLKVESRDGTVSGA

Rattus norvegicus [3] = test: Reduction of uric acid level in rat serum at 0.3 mg/kg, po after 6 hrs by phosphotungstic acid method; format: functional; parameters: scale not given: the % may be the effect or the level left
In short: (§2)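 Rats dosed orally. Blood drawn from the orbital sinus 6 h post-dose, clotted 1 h at room temperature and centrifuged. Serum uric acid measured by the phosphotungstic acid method.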

[4] = Half life in rat at 3 mg/kg, po; format: ADME, organism-based; parameters: dose 3 mg/kg, route oral; conditions: in vivo; in short: as §1
[5] = Cmax in rat at 1 mg/kg, po; format: ADME, organism-based; parameters: dose 1 mg/kg, route oral; conditions: in vivo; in short: as §1
Rattus norvegicus [6] = test: Reduction of uric acid level in rat serum at 1 mg/kg, po after 6 hrs by phosphotungstic acid method; format: functional; parameters: scale not given: the % may be the effect or the level left; in short: as §2
Cytochrome P450 2D6 = Cytochrome P450 2D6 (Homo sapiens, UniProt P10635); test: Inhibition of human CYP2D6; format: ADME
Cytochrome P450 2D6, sequence (P10635 whole entry): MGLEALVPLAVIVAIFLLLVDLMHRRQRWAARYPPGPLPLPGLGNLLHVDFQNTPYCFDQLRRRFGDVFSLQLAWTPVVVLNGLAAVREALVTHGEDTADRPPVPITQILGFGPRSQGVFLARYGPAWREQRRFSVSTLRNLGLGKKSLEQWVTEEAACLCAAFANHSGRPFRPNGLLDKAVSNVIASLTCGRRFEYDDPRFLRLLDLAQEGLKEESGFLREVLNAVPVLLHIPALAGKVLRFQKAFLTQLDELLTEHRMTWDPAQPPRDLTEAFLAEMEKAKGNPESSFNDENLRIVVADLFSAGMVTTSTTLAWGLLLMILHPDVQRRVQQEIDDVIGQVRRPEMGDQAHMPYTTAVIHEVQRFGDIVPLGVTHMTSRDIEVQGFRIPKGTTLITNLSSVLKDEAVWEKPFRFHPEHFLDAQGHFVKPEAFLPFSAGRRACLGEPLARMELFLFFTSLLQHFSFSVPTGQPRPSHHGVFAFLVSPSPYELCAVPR

Cytochrome P450 2C9 = Cytochrome P450 2C9 (Homo sapiens, UniProt P11712); test: Inhibition of human CYP2C9; format: ADME
Cytochrome P450 2C9, sequence (P11712 whole entry): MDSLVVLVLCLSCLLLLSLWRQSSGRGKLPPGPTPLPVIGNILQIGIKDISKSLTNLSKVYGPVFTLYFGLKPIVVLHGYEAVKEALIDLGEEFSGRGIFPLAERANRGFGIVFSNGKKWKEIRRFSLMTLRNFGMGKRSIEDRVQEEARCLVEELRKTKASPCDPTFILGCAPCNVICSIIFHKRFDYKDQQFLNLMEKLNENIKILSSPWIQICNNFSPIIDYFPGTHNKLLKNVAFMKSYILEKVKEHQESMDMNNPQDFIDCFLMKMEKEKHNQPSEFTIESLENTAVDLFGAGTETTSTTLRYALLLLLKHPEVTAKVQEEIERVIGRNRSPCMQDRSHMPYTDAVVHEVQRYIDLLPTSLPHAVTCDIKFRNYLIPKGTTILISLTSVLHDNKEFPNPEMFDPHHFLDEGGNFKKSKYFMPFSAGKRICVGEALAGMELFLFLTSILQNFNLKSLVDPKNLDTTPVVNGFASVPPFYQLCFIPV

Cytochrome P450 2C19 = Cytochrome P450 2C19 (Homo sapiens, UniProt P33261); test: Inhibition of human CYP2C19; format: ADME
Cytochrome P450 2C19, sequence (P33261 whole entry): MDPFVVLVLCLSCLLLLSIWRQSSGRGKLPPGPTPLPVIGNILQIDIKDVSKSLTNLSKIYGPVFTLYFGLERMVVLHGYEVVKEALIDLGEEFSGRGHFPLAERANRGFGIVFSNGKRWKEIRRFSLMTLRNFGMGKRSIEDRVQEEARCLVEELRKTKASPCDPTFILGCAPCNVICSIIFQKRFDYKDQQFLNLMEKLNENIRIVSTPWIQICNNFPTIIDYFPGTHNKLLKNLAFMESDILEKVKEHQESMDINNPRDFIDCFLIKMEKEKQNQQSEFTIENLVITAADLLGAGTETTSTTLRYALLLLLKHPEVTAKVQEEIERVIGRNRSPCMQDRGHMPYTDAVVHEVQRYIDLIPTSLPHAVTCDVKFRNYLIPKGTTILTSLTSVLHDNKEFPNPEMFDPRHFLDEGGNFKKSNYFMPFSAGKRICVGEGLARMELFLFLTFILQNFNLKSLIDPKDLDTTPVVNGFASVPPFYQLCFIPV

Cytochrome P450 1A2 = molecular target: T1, Cytochrome P450 1A2 (Homo sapiens, UniProt P05177); test: Inhibition of human CYP1A2; format: ADME
T1 sequence (P05177 whole entry): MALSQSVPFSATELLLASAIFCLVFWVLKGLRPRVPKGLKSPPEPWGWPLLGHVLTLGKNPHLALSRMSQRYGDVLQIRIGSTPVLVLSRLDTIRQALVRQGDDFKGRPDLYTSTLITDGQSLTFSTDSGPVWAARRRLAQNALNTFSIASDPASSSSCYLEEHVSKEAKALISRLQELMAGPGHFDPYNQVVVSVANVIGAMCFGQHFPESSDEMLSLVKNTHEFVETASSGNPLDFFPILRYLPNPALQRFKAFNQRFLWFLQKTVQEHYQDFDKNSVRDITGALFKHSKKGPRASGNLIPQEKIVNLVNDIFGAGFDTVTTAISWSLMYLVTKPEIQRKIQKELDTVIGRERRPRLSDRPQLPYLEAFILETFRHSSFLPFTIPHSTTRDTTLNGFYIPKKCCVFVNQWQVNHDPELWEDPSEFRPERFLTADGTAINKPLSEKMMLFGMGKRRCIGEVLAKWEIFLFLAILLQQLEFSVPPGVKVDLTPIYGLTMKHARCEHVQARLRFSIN

Xanthine dehydrogenase/oxidase, sequence (P80457 whole entry): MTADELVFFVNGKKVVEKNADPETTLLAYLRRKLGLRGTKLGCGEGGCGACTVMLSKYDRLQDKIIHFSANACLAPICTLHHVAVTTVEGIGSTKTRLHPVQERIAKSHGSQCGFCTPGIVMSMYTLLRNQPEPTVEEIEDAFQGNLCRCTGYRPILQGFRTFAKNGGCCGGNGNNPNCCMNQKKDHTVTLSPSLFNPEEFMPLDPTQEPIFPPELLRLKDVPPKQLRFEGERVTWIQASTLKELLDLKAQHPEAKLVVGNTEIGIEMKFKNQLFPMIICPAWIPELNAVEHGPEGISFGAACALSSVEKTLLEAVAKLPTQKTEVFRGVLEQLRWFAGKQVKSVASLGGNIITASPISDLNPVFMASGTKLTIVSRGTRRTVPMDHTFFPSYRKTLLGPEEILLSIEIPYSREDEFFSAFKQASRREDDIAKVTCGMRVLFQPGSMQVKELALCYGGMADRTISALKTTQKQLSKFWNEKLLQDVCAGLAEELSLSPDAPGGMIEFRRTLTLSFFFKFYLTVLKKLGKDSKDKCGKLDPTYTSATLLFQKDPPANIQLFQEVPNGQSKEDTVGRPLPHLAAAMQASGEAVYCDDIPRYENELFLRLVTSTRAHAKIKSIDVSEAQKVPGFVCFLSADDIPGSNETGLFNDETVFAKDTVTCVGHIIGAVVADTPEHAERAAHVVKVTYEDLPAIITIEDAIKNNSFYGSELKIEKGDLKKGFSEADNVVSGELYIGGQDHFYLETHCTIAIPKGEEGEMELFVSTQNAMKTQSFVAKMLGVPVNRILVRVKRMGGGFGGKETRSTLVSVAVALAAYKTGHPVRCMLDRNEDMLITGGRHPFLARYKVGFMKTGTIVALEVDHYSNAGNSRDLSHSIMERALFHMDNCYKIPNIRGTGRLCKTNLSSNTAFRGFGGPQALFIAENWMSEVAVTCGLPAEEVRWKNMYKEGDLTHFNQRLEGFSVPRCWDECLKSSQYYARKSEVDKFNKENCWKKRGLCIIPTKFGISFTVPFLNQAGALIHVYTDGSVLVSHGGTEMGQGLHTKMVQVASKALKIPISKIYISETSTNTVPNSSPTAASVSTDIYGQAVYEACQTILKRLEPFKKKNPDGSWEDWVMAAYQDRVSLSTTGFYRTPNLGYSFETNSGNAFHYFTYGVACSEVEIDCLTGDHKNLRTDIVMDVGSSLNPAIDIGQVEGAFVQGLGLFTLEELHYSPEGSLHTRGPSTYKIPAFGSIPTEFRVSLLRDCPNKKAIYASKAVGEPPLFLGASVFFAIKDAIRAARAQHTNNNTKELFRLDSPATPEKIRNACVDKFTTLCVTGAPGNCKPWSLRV

Row | IC50 [1] [nM] | inhibition at 10 µM (CYP3A4) [%] | Structure (SMILES) | Activity (Rattus norvegicus [3]) [%] | also measured
1 | > 10000 | – | CC(C)COc1ccc(-c2nc(-c3ccccn3)n[nH]2)cc1[N+](=O)[O-] | – | –
2 | 31 | -6.7 | COCCOCCOc1ccc(-c2nc(-c3ccnc(C)c3)n[nH]2)cc1C#N | 52 | Cmax [2]: 712 ng/mL; half-life [4]: 58.2 min
3 | 10 | 7.7 | Cc1cc(-c2nc(-c3ccc(OCC(C)C)c([N+](=O)[O-])c3)n[nH]2)ccn1 | 39.1 | Cmax [5]: 7.8 ng/mL
4 | 5900 | 18.2 | CC(C)COc1ccc(-c2nc(-c3cccnc3)n[nH]2)cc1[N+](=O)[O-] | – | –
5 | 60 | – | Cc1cc(-c2n[nH]c(-c3ccc(OCC4COC(C)(C)O4)c(C#N)c3)n2)ccn1 (stereo not given) | 27.9 | –
6 | 24 | – | COCOc1ccc(-c2nc(-c3ccnc(C)c3)n[nH]2)cc1C#N | 27 | –
7 | 15 | – | CC(C)COc1ccc(NC(=O)Nc2ccncc2)cc1[N+](=O)[O-] | -3.2 | –
8 | 110 | – | Cc1cc(-c2nnc(-c3ccc(OCC(=O)O)c(C#N)c3)[nH]2)ccn1 | – | –
9 | 40 | – | Cc1cc(-c2n[nH]c(-c3ccc(OCCO)c(C#N)c3)n2)ccn1 | 10.9 | –
10 | – | 7.1 | CC(C)COc1ccc(-c2nc(-c3ccnc(Cl)c3)n[nH]2)cc1[N+](=O)[O-] | – | Activity (Rattus norvegicus [6]): 40.6%
11 | > 10000 | 10.9 | Cc1cc(-c2nnc(-c3ccc(OCC(C)C)c([N+](=O)[O-])c3)[nH]2)cc(Cl)n1 | – | –
12 | 7300 | – | CC(C)COc1ccc(NC(=O)C(=O)O)cc1Cl | – | –
13 | > 10000 | 6.4 | COc1cc(-c2n[nH]c(-c3ccc(OCC(C)C)c([N+](=O)[O-])c3)n2)ccn1 | – | –
14 | 26 | – | CCCCOCCOCCOc1ccc(-c2nc(-c3ccnc(C)c3)n[nH]2)cc1C#N | 10.1 | –
15 | 17 | 16.8 | Cc1cc(-c2nc(-c3ccc(OCC(C)C)c(C#N)c3)n[nH]2)ccn1 | 46 | Cmax [2]: 16.7 ng/mL; Cmax [5]: 4.5 ng/mL; half-life [4]: 22.2 min
16 | 3.7 | 80.9 | CC(C)COc1ccc(-c2n[nH]c(-c3ccncc3)n2)cc1[N+](=O)[O-] | 33.7 | Activity (Cytochrome P450 2D6): Active; Activity (Cytochrome P450 2C9): Active; Activity (Cytochrome P450 2C19): Active; Activity (Cytochrome P450 1A2): Active; Cmax [5]: 13.8 ng/mL
17 | 21 | – | Cc1cc(-c2n[nH]c(-c3ccc(OCCOCCOCCCl)c(C#N)c3)n2)ccn1 | 40.7 | Cmax [2]: 684 ng/mL; half-life [4]: 31.2 min
18 | 64 | – | COCCOc1ccc(-c2nc(-c3ccnc(C)c3)n[nH]2)cc1C#N | 36.5 | –
19 | 43 | – | Cc1cc(-c2n[nH]c(-c3ccc(O)c(C#N)c3)n2)ccn1 | -8.2 | –
20 | 20 | – | CCOC(=O)c1cc(-c2nc(-c3ccnc(C)c3)n[nH]2)ccc1OCC(C)C | 42.4 | –
21 | 24 | 16.5 | COCCOCOc1ccc(-c2nc(-c3ccnc(C)c3)n[nH]2)cc1C#N | 40 | Cmax [2]: 360 ng/mL; half-life [4]: 27 min
22 | > 10000 | – | Cc1cc(-c2nnc(-c3ccc(OCC(C)C)c(C(=O)O)c3)[nH]2)ccn1 | – | –
